According to ChEMBL document CHEMBL4118199 (J Med Chem, 2018):

Assays:
Homo sapiens [1] = species: Homo sapiens; assay: Selectivity ratio of IC50 for human 20S constitutive proteasome beta-5 to IC50 for human 20S constitutive proteasome beta-2
[2] = target: T1, Proteasome subunit beta type-8 (Homo sapiens, UniProt P28062); assay: Inhibition of human 20S immunoproteasome beta-5 using Suc-LLVY-AMC as substrate after 60 mins by fluorescence assay
T1 sequence (P28062 whole entry): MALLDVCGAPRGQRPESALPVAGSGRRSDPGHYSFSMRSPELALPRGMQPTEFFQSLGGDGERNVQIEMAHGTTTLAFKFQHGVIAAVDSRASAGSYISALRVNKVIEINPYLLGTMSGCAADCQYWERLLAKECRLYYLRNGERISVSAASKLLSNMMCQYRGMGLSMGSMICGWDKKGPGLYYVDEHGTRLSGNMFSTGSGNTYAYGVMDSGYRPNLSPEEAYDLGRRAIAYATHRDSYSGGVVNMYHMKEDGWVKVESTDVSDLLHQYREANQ
In short: (§1)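 Purified 20S proteasome (final 2.5 nM) in kit assay buffer. Inhibitors preincubated 60 min at ambient temperature with shaking, final concentrations 0.1 nM–400 µM. Fluorogenic substrate at final 100 µM. Fluorescence (ex 360 nm, em 460 nm) read kinetically for 2 h at 25 °C. Duplicates, three repetitions. IC50 obtained from a Hill-equation fit of % residual activity against log concentration.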

[3] = Stability in pH 8 PBS buffer at 1 mM after 2 hrs by HPLC analysis; type: physicochemical; details: read-out: Stability
In short: (§2)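 Compound in DMSO added to 1x PBS adjusted with HCl/NaOH to pH 6.5, 7.4 or 8.0, giving about 1 mM final. Sulfonyl fluoride hydrolysis followed by analytical HPLC over 12 h. Peak measured right after buffer addition set as 0 h reference. Reported as residual % of intact R-SO2F.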

Homo sapiens [4] = species: Homo sapiens; assay: Selectivity ratio of IC50 for human 20S immunoproteasome beta-5 to IC50 for human 20S immunoproteasome beta-2
[5] = Stability in pH 7.4 PBS buffer at 1 mM after 6 hrs by HPLC analysis; type: physicochemical; details: read-out: Stability; in short: as §2
[6] = target: T2, Proteasome subunit beta type-10 (Homo sapiens, UniProt P40306); assay: Inhibition of human 20S immunoproteasome beta-2 using Bz-VGR-AMC as substrate after 60 mins by fluorescence assay; in short: as §1
T2 sequence (P40306 whole entry): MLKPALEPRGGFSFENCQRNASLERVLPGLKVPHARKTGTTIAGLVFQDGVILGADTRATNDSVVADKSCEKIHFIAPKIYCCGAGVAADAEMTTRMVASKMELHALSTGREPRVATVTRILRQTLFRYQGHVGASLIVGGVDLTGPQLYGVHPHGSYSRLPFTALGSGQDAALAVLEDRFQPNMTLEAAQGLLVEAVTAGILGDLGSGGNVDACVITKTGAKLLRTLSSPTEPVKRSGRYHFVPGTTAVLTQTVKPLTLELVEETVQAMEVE

[7] = Stability in pH 7.4 PBS buffer at 1 mM after 1 hr by HPLC analysis; type: physicochemical; details: read-out: Stability; in short: as §2
[8] = target: T3, Proteasome Macropain subunit MB1 (Homo sapiens, UniProt P28074); assay: Inhibition of human 20S constitutive proteasome beta-5 using Suc-LLVY-AMC as substrate after 60 mins by fluorescence assay
T3 sequence (P28074 whole entry): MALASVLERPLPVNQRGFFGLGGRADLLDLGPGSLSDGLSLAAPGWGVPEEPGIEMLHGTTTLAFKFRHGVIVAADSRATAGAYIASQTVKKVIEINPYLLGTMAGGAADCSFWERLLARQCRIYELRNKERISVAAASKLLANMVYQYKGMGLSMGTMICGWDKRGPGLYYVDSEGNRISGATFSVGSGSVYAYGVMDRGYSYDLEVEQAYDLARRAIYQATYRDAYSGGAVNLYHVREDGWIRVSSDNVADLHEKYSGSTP
In short: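 Inhibitors preincubated 60 min at ambient temperature with shaking, final concentrations 0.1 nM–400 µM. Fluorogenic substrate at final 100 µM. Duplicates, three repetitions. IC50 obtained from a Hill-equation fit of % residual activity against log concentration.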

[9] = Stability in pH 6.5 PBS buffer at 1 mM after 12 hrs by HPLC analysis; type: physicochemical; details: read-out: Stability; in short: as §2

Row | SMILES | Ratio IC50 (Homo sapiens [1]) | IC50 [2] | remaining at 2 h, 1000 µM [3] | Ratio IC50 (Homo sapiens [4]) | remaining at 6 h, 1000 µM [5] | IC50 [6] | remaining at 1 h, 1000 µM [7] | IC50 [8] | remaining at 12 h, 1000 µM [9]
1 | CC(=O)N[C@@H](Cc1ccccc1)C(=O)N[C@@H](CC(C)C)C(=O)N[C@@H](CC(C)C)C(=O)N[C@@H](Cc1ccc(CN)cc1)CS(=O)(=O)F | 150 | 17.2 µM | 50% | 44 | ≥ 50% | 0.395 µM | 90% | 18 µM | 75%
2 | CC(C)C[C@H](NC(=O)[C@H](CC(C)C)NC(=O)[C@H](Cc1ccccc1)NC(=O)OCc1ccccc1)C(=O)N[C@@H](CCCNC(=N)N)CS(=O)(=O)F | 45 | 6.7 µM | 50% | 17 | ≥ 50% | 0.4 µM | 90% | 6.7 µM | 75%
3 | CC(C)C[C@H](NC(=O)OCc1ccccc1)C(=O)N[C@@H](CC(C)C)C(=O)N[C@@H](CC(C)C)C(=O)N[C@@H](CCCNC(=N)N)CS(=O)(=O)F | 50 | 14 µM | 50% | 13 | ≥ 50% | 1.11 µM | 90% | 10 µM | 75%
4 | CC(C)C[C@H](NC(=O)[C@H](Cc1ccccc1)N=[N+]=[N-])C(=O)N[C@@H](CC(C)C)C(=O)N[C@@H](CCCCN)CS(=O)(=O)F | 96 | – | 50% | – | ≥ 50% | – | 90% | 67 µM | 75%
5 | CC(C)C[C@H](NC(=O)[C@H](Cc1ccccc1)N=[N+]=[N-])C(=O)N[C@@H](CC(C)C)C(=O)N[C@@H](Cc1ccc(N)cc1)CS(=O)(=O)F | – | – | 50% | – | ≥ 50% | – | 90% | – | 75%
6 | CC(C)C[C@H](NC(=O)[C@H](CC(C)C)NC(=O)[C@@H](N)Cc1ccccc1)C(=O)N[C@@H](CCCNC(=N)N)CS(=O)(=O)F | 560 | > 100 µM | 50% | > 1000 | ≥ 50% | 0.21 µM | 90% | 140 µM | 75%
7 | CC(C)C[C@H](NC(=O)[C@H](Cc1ccccc1)N=[N+]=[N-])C(=O)N[C@@H](CC(C)C)C(=O)N[C@H](/C=C/S(C)(=O)=O)Cc1ccc(CN)cc1 | – | 1.8 µM | – | – | – | 0.0275 µM | – | – | –
8 | CC(=O)N[C@@H](Cc1ccccc1)C(=O)N[C@@H](CC(C)C)C(=O)N[C@@H](CC(C)C)C(=O)N[C@@H](CCCNC(=N)N)CS(=O)(=O)F | 70 | – | 50% | – | ≥ 50% | – | 90% | 69 µM | 75%
9 | CC(C)C[C@H](NC(=O)[C@H](Cc1ccccc1)N=[N+]=[N-])C(=O)N[C@@H](CC(C)C)C(=O)N[C@@H](CCCNC(=N)N)CS(=O)(=O)F | 110 | – | 50% | – | ≥ 50% | – | 90% | 39 µM | 75%
10 | CC(C)C[C@H](NC(=O)[C@H](CC(C)C)NC(=O)[C@@H](N)Cc1ccccc1)C(=O)N[C@@H](Cc1ccc(N)cc1)CS(=O)(=O)F | 4.3 | 0.45 µM | 50% | 2.3 | ≥ 50% | 0.2 µM | 90% | 0.95 µM | 75%
11 | CC(=O)N[C@@H](Cc1ccccc1)C(=O)N[C@@H](CC(C)C)C(=O)N[C@@H](CC(C)C)C(=O)N[C@@H](CCCCN)CS(=O)(=O)F | 300 | – | 50% | – | ≥ 50% | – | 90% | > 100 µM | 75%
12 | CC(C)C[C@H](NC(=O)[C@H](Cc1ccccc1)N=[N+]=[N-])C(=O)N[C@@H](CC(C)C)C(=O)N[C@@H](Cc1ccc(CN)cc1)CS(=O)(=O)F | 66 | 3.1 µM | 50% | 24 | ≥ 50% | 0.13 µM | 90% | 8.9 µM | 75%
13 | CC(C)C[C@H](NC(=O)[C@H](CC(C)C)NC(=O)[C@@H](N)Cc1ccccc1)C(=O)N[C@@H](Cc1ccc(CN)cc1)CS(=O)(=O)F | 900 | 137 µM | 50% | 380 | ≥ 50% | 0.36 µM | 90% | 125 µM | 75%
14 | CC(C)C[C@H](NC(=O)[C@H](CC(C)C)NC(=O)[C@@H](N)Cc1ccccc1)C(=O)N[C@@H](CCCCN)CS(=O)(=O)F | > 1000 | > 100 µM | 50% | > 1000 | ≥ 50% | 0.3 µM | 90% | > 100 µM | 75%
15 | CC(=O)N[C@@H](Cc1ccccc1)C(=O)N[C@@H](CC(C)C)C(=O)N[C@@H](CC(C)C)C(=O)N[C@@H](Cc1ccc(N)cc1)CS(=O)(=O)F | 0.1 | – | 50% | – | ≥ 50% | – | 90% | 0.21 µM | 75%
16 | CC(C)C[C@H](NC(=O)[C@H](CC(C)C)NC(=O)[C@H](Cc1ccccc1)NC(=O)OC(C)(C)C)C(=O)N[C@@H](CCCNC(=N)N)CS(=O)(=O)F | 40 | – | 50% | – | ≥ 50% | – | 90% | 27.8 µM | 75%
